ChEMBL document CHEMBL4619746, “Discovery and biological evaluation of proteolysis targeting chimeras (PROTACs) as an EGFR degraders based on osimertinib and lenalidomide” (Bioorg Med Chem Lett, 2020)
Calls of active or inactive are those of the source. The rule behind the calls is not given here.

Tests used:
[1] = tested on: Protein cereblon/Epidermal growth factor receptor (Homo sapiens), P00533+Q96SW2 [UNDEFINED MUTATION]; experiment: Protac activity at CRBN/EGFR exon 19 deletion mutant in human PC9 cells assessed as induction of degradation of EGFR assessed as fold change in EGFR protein expression at 0.3 uM incubated for 48 hrs by Western blot analysis relative to control (reference value: 1); assay type: cell-based; conditions: PC-9
In short: (§1)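 Time course in PC9 cells at a fixed 0.3 μM. Cells harvested at the indicated time points and EGFR protein quantified by western blot relative to control.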

[2] = tested on: Protein cereblon/Epidermal growth factor receptor (Homo sapiens), P00533+Q96SW2 [UNDEFINED MUTATION]; experiment: Protac activity at CRBN/EGFR exon 19 deletion mutant in human PC9 cells assessed as induction of degradation of EGFR assessed as fold change in EGFR protein expression at 0.3 uM incubated for 24 hrs by Western blot analysis relative to control (reference value: 1); assay type: cell-based; conditions: PC-9; in short: as §1
[3] = tested on: Protein cereblon/Epidermal growth factor receptor (Homo sapiens), P00533+Q96SW2 [UNDEFINED MUTATION]; experiment: Protac activity at CRBN/EGFR exon 19 deletion mutant in human PC9 cells assessed as induction of degradation of EGFR assessed as fold change in EGFR protein expression at 0.3 uM incubated for 12 hrs by Western blot analysis relative to control (reference value: 1); assay type: cell-based; conditions: PC-9; in short: as §1
[4] = tested on: Protein cereblon/Epidermal growth factor receptor (Homo sapiens), P00533+Q96SW2 [UNDEFINED MUTATION]; experiment: Protac activity at CRBN/EGFR exon 19 deletion mutant in human PC9 cells assessed as induction of degradation of EGFR assessed as fold change in EGFR protein expression at 0.3 uM incubated for 3 hrs by Western blot analysis relative to control (reference value: 1); assay type: cell-based; conditions: PC-9; in short: as §1
[5] = tested on: Protein cereblon/Epidermal growth factor receptor (Homo sapiens), P00533+Q96SW2 [UNDEFINED MUTATION]; experiment: Protac activity at CRBN/EGFR exon 19 deletion mutant in human PC9 cells assessed as induction of degradation of EGFR assessed as fold change in EGFR protein expression at 0.3 uM incubated for 1 hr by Western blot analysis relative to control (reference value: 1); assay type: cell-based; conditions: PC-9; in short: as §1
[6] = tested on: Protein cereblon/Epidermal growth factor receptor (Homo sapiens), P00533+Q96SW2 [UNDEFINED MUTATION]; experiment: Protac activity at CRBN/EGFR exon 19 deletion mutant in human PC9 cells assessed as induction of degradation of EGFR at 0.3 uM incubated for 6 hrs by Western blot analysis relative to control; assay type: cell-based; conditions: PC-9; in short: as §1
[7] = tested on: Protein cereblon/Epidermal growth factor receptor (Homo sapiens), P00533+Q96SW2 [UNDEFINED MUTATION]; experiment: Protac activity at CRBN/EGFR exon 19 deletion mutant in human PC9 cells assessed as induction of degradation of EGFR by measuring fold change in EGFR protein expression at 0.1 uM incubated for 6 hrs by Western blot analysis relative to control (reference value: 1); assay type: cell-based; conditions: PC-9
In short: (§2)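 PC9 cells (EGFR Del19) exposed for 6 h to six concentrations from 0.1 μM to 10 μM. EGFR protein measured by western blot relative to untreated control. DC50 and Dmax derived from the concentration-response.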

[8] = tested on: Protein cereblon/Epidermal growth factor receptor (Homo sapiens), P00533+Q96SW2 [UNDEFINED MUTATION]; experiment: Protac activity at CRBN/EGFR exon 19 deletion mutant in human PC9 cells assessed as induction of degradation of EGFR by measuring fold change in EGFR protein expression at 0.3 uM incubated for 6 hrs by Western blot analysis relative to control (reference value: 1); assay type: cell-based; conditions: PC-9; in short: as §2
[9] = tested on: Protein cereblon/Epidermal growth factor receptor (Homo sapiens), P00533+Q96SW2 [UNDEFINED MUTATION]; experiment: Protac activity at CRBN/EGFR exon 19 deletion mutant in human PC9 cells assessed as induction of degradation of EGFR by measuring fold change in EGFR protein expression at 1 uM incubated for 6 hrs by Western blot analysis relative to control (reference value: 1); assay type: cell-based; conditions: PC-9; in short: as §2
[10] = tested on: Protein cereblon/Epidermal growth factor receptor (Homo sapiens), P00533+Q96SW2 [UNDEFINED MUTATION]; experiment: Protac activity at CRBN/EGFR exon 19 deletion mutant in human PC9 cells assessed as induction of degradation of EGFR by measuring fold change in EGFR protein expression at 3 uM incubated for 6 hrs by Western blot analysis relative to control (reference value: 1); assay type: cell-based; conditions: PC-9; in short: as §2
[11] = tested on: Protein cereblon/Epidermal growth factor receptor (Homo sapiens), P00533+Q96SW2 [UNDEFINED MUTATION]; experiment: Protac activity at CRBN/EGFR exon 19 deletion mutant in human PC9 cells assessed as induction of degradation of EGFR by measuring fold change in EGFR protein expression at 10 uM incubated for 6 hrs by Western blot analysis relative to control (reference value: 1); assay type: cell-based; conditions: PC-9; in short: as §2
[12] = tested on: Protein cereblon/Epidermal growth factor receptor (Homo sapiens), P00533+Q96SW2 [UNDEFINED MUTATION]; experiment: (§3) Protac activity at CRBN/EGFR exon 19 deletion mutant in human PC9 cells assessed as induction of degradation of EGFR incubated for 6 hrs by Western blot analysis; assay type: cell-based; conditions: PC-9; in short: as §2
[13] = molecular target: Protein cereblon/Epidermal growth factor receptor (Homo sapiens, UniProt P00533+Q96SW2); experiment: as §3; assay type: cell-based; conditions: pc-9; in short: as §2
[14] = tested on: Protein cereblon/Epidermal growth factor receptor (Homo sapiens), P00533+Q96SW2 [L858R,T790M]; experiment: Protac activity at CRBN/EGFR L858R/T790M mutant in human H1975 cells assessed as induction of degradation of EGFR at 10 uM incubated for 24 hrs by Western blot analysis; assay type: cell-based
In short: (§4)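 PC9 (EGFR Del19) and H1975 (EGFR L858R/T790M) cells exposed to 10 μM compound for 24 h. Cell lysates analysed for EGFR protein by western blot.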

[15] = tested on: Protein cereblon/Epidermal growth factor receptor (Homo sapiens), P00533+Q96SW2 [UNDEFINED MUTATION]; experiment: Protac activity at CRBN/EGFR exon 19 deletion mutant in human PC9 cells assessed as increase in degradation of EGFR at 10 uM incubated for 24 hrs by Western blot analysis; assay type: cell-based; conditions: PC-9; in short: as §4
NCI-H1975 = experiment: Antiproliferative activity against human NCI-H1975 cells harboring EGFR L858R/T790M double mutant by MTT assay; assay type: functional, cell-based
In short: (§5)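 MTT proliferation read-out in human NSCLC lines: PC9 (EGFR Del19), HCC827 (EGFR Del E746-A750) and H1975 (EGFR L858R/T790M). IC50 values are in μM and reported as mean ± SD from n = 3.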

PC-9 [16] = experiment: Antiproliferative activity against human PC9 cells harboring EGFRDel19 mutant by MTT assay; assay type: functional, cell-based; in short: as §5
HCC827 = experiment: Antiproliferative activity against human HCC827 cells harboring EGFRDel19 mutant by MTT assay; assay type: functional, cell-based; in short: as §5
[17] = tested on: Protein cereblon/Epidermal growth factor receptor (Homo sapiens), P00533+Q96SW2 [UNDEFINED MUTATION]; experiment: Protac activity at CRBN/EGFR exon 19 deletion mutant in human PC9 cells assessed as induction of degradation of EGFR at 0.3 uM pretreated with proteasome inhibitor, MG-132 for 2 hrs followed by incubation with compound for 6 hrs by Western blot analysis; assay type: cell-based; conditions: PC-9
In short: (§6)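 PC9 cells pretreated for 2 h with proteasome inhibitor MG-132 (10 μM) or lenalidomide (10 μM), then given 0.3 μM PROTAC for 6 h. EGFR levels read by western blot.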

[18] = tested on: Protein cereblon/Epidermal growth factor receptor (Homo sapiens), P00533+Q96SW2 [UNDEFINED MUTATION]; experiment: Protac activity at CRBN/EGFR exon 19 deletion mutant in human PC9 cells assessed as induction of degradation of EGFR at 0.3 uM pretreated with proteasome inhibitor, lenalidomide for 2 hrs followed by incubation with compound for 6 hrs by Western blot analysis; assay type: cell-based; conditions: PC-9; in short: as §6
[19] = tested on: Protein cereblon/Epidermal growth factor receptor (Homo sapiens), P00533+Q96SW2 [UNDEFINED MUTATION]; experiment: Protac activity at CRBN/EGFR exon 19 deletion mutant in human PC9 cells assessed as induction of degradation of EGFR at 0.3 uM incubated for 24 hrs by DAPI-staining based immunofluorescence microscopy; assay type: cell-based; conditions: PC-9
PC-9 [20] = experiment: Induction of cell cycle arrest in human PC9 cells harboring EGFRDel19 mutant assessed as accumulation in G0/G1 phase at 0.5 uM incubated for 24 hrs by confocal microscopy; assay type: functional, cell-based
In short: (§7)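 PC9 cells were exposed to 0.5 μM test agent for 24 h. Cell cycle distribution and apoptosis were then read on an ImageXpress Micro Confocal/Widefield high-content imaging system.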

PC-9 [21] = experiment: Induction of apoptosis in human PC9 cells harboring EGFRDel19 mutant at 0.5 uM incubated for 24 hrs by confocal microscopy relative to control; assay type: functional; in short: as §7

Q: For `C=CC(=O)Nc1cc(Nc2nccc(-c3cn(C)c4ccccc34)n2)c(OC)cc1N(C)CCN(C)CCOCCOCCOCCOCC(=O)Nc1cccc2c1CN(C1CCC(=O)NC1=O)C2=O` (stereo not drawn), which fold change (FC) [1] is on record?
A: 0.57

Q: What about the fold change (FC) [2] of the same molecule?
A: 0.52

Q: What about the fold change (FC) [3] of the same molecule?
A: 1.39

Q: And the fold change (FC) [4]?
A: 1.01

Q: What about the fold change (FC) [5] of the same molecule?
A: 0.96

Q: What about the Emax [6] of the same molecule?
A: 56 to 68%

Q: What about the fold change (FC) [7] of the same molecule?
A: 0.61

Q: And the fold change (FC) [8]?
A: 0.32 to 0.44

Q: What about the fold change (FC) [9] of the same molecule?
A: 0.82

Q: What about the fold change (FC) [10] of the same molecule?
A: 0.49

Q: And the fold change (FC) [11]?
A: 0.39

Q: What about the Activity [12] of the same molecule?
A: Dose-dependent effect

Q: What about the DC50 [13] of the same molecule?
A: 0.161 µM

Q: And the Activity [14]?
A: Active

Q: And the Activity [15]?
A: Active

Q: What about the IC50 (NCI-H1975) of the same molecule?
A: 0.657 µM

Q: And the IC50 (PC-9 [16])?
A: 0.413 µM

Q: What about the IC50 (HCC827) of the same molecule?
A: 1.34 µM

Q: And the Activity [17]?
A: inactive

Q: And the Activity [18]?
A: inactive

Q: And the Activity [19]?
A: Active

Q: And the Activity (PC-9 [20])?
A: Active

Q: And the Activity (PC-9 [21])?
A: 38.6%

Q: For `C=CC(=O)Nc1cc(Nc2nccc(-c3cn(C)c4ccccc34)n2)c(OC)cc1N(C)CCN(C)CCOCCOCCOCC(=O)Nc1cccc2c1CN(C1CCC(=O)NC1=O)C2=O` (stereo not drawn), which Activity [14] is on record?
A: Active

Q: And the Activity [15]?
A: Active

Q: What about the IC50 (NCI-H1975) of the same molecule?
A: 1.7 µM

Q: What about the IC50 (PC-9 [16]) of the same molecule?
A: 1.12 µM

Q: What about the IC50 (HCC827) of the same molecule?
A: 1.61 µM

Q: Which Activity [14] does the source give for `C=CC(=O)Nc1cc(Nc2nccc(-c3cn(C)c4ccccc34)n2)c(OC)cc1N(C)CCN(C)CCOCCOCC(=O)Nc1cccc2c1CN(C1CCC(=O)NC1=O)C2=O` (stereo not drawn) here?
A: Active

Q: And the Activity [15]?
A: Active

Q: And the IC50 (NCI-H1975)?
A: 1.39 µM

Q: What about the IC50 (PC-9 [16]) of the same molecule?
A: 1.43 µM

Q: And the IC50 (HCC827)?
A: 1.87 µM
